CendR NRP1 mod: NRP-1/CendR interaction modulation; FAM-RPARPAR peptide binding to NRP-1, fluorescence polarization; AID 602438; 0.85% of 360,000 active; inhibition, % at 25 µM; O14786;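 active = inhibition or corrected inhibition above about 18%, plus a signal ratio from 0.5 to 1.5, limit read from the data, passing the limit was not always enough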
CRFBP-R2 agonist: CRF-BP/CRF-R2 complex agonism | HEK293 CRF-R2/CRF-BP, calcium dye fluorescence (FLIPR); percent of saturating CRF peptide response | activation, % at 13.2 µM | 0.46% of 350,000 active | AID 588473;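 active = activation of at least 50%, plus an integration ratio under a set limit after plate pattern correction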;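 note: plate controls were neutral control wells without compound for no effect and CRF at EC100 for full effect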
CRFBP-R2 block: blocks CRF-induced signaling of the CRF-BP/CRF-R2 complex | HEK293 CRF-R2/CRF-BP, CRF-induced calcium fluorescence | 0.59% of 350,000 active | inhibition, % at 11.8 µM;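 active = inhibition of the ligand-induced calcium signal above about 50% at the single tested concentration, limit read from the data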
Tn6 DDE FP: DD(E)-Tn6 binding inhibition, primary FP screen. P02675. Fibrin DD(E) TRITC-Tn6 fluorescence polarization displacement. inhibition, % at 8.3 µM. 0.21% of 370,000 active;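 active = inhibition above a per-campaign cutoff: mean of compounds within control limits plus 3 SD, cut at about 15% in these data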;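 note: 0% = median of all compound wells on the plate and 100% = blocking peptide control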
Tn7 DDE FP: DD(E)-Tn7 binding inhibition, primary FP screen; FP displacement of FITC-Tn7 peptide from fibrin DD(E); 0% = median of compound wells per plate; inhibition, % at 8.3 µM; 0.13% of 370,000 active; AID 720508;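 active = inhibition above the mean of compounds falling within the control limits plus 3 SD of them, cut at about 14% in these data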;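 note: 0% = plate median of compound wells and 100% = 10 µM Aha-Tn7 peptide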
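Measure: % inhibition scaled between sample-field median and high-control FP; Test system: human fibrin DD(E); Quantity: 2 µM final DD(E) protein; Doses: one dose, 8.3 µM nominal; Schedule: compound with protein 10 min, then 3 h after probe, room temperature; Detection: fluorescence polarization; Medium: Tris buffer with calcium and detergent, pH 7.8.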
proKLK7 act: activates the human kallikrein-7 zymogen; purified proKLK7, EDANS-DABCYL substrate fluorescence; 100% is mature enzyme control, 0% vehicle; 0.9% of 370,000 active; activation, % at 7 µM; P49862;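 active = activation above the mean of all tested compounds plus 3 SD, computed per campaign excluding outliers beyond control limits, cut at about 13% in these data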
Target sequence (P49862 whole entry, looked up): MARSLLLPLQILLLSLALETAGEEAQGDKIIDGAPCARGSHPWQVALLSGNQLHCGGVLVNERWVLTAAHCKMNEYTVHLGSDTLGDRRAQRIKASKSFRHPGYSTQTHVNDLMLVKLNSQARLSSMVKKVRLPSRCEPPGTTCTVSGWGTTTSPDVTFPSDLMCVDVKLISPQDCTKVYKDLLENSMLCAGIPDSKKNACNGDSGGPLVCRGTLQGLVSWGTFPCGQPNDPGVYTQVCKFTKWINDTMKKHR
proKLK7 act conf: proKLK7 activation, confirmation; shares compounds with proKLK7 act; purified proKLK7, EDANS-DABCYL substrate fluorescence; scaled: vehicle 0, mature enzyme 100; activation, % at 7 µM; 68% of 3,200 active;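 active = activation, as change over the incubation, above the mean of all tested compounds plus 3 SD, cut at about 13% in these data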
EDANS interfere: fluorescence interference counter-screen for KLK7 activators. shares compounds with proKLK7 act. 80% of 3,200 active. EDANS-DABCYL substrate fluorescence interference, no enzyme, 4 h; solvent 0%, active enzyme control 100%. activation, % at 7 µM;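 active = activation above the all-compound mean plus 3 SD, ignoring values outside control-based bounds, cut at about 4.8% in these data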;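 note: value is the 4 h activation minus the activation read at time zero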
K7 EDANS ctr: EDANS fluorescence interference in dose response, no enzyme; shares compounds with proKLK7 act; EDANS-DABCYL peptide fluorescence interference; EC50, µM; 20% of 250 active; AID 720493;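 active = compounds that raise the fluorescence signal in this interference counterscreen, with EC50 at or below 10 µM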;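 note: intact quenched peptide substrate alone read at 355 nm excitation and 520 nm emission; signal is fluorescence gain from T0 to T4 after four hours at room temperature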
An asterisk follows results filed as active; . = no result shown; ! = not confirmed by another sample. Compounds with a hit are over-represented: about 2.9% of the library has one in this group of screens.

SMILES | CendR NRP1 mod | CRFBP-R2 agonist | CRFBP-R2 block | Tn6 DDE FP | Tn7 DDE FP | proKLK7 act | proKLK7 act conf | EDANS interfere | others
O=C1NC(c2ccc(O)cc2)Nc2ccccc21 (stereo not drawn) | 9 | 0 | 9 | -8 | 4 | 29* | 25* | 27*
CSc1nnc(-c2cc3c(s2)-c2ccccc2CC3)o1 | -5 | 3 | -5 | 10 | -4 | -152 | . | .
Cc1cccc(C)c1NC(=O)CNC(=O)C1CCCN(C(=O)c2ccc(Cl)cc2)C1 (stereo not drawn) | -6 | 1 | 0 | -1 | -4 | 0 | . | .
N=c1c(C(=O)NCC2CCCO2)cc2c(=O)n3ccccc3nc2n1Cc1ccccc1Cl (stereo not drawn) | -2 | 2 | 3 | 2 | 1 | -6 | . | .
COc1ccc(/C=N/NC(=O)c2cc(-c3ccccc3)nc3ccccc23)c(OC)c1 | -10 | 3 | 10 | -12 | -7 | 275* | 171* | 220*
Cc1cc(=O)oc2cc(OCC(=O)c3ccccc3)ccc12 | 11 | -1 | 9 | -1 | -2 | 1 | . | .
COc1ccc(S[C@]2(C(=O)N3CCCC3)CC(=O)N(S(=O)(=O)c3ccc(F)cc3)[C@@H]2c2ccc(OC)cc2)cc1 | . | . | . | -8 | 2 | 0 | . | .
CCCC[C@H](C(=O)N(CC)c1ccccc1)[C@@H](O)c1ccc(Cl)cc1 | . | . | . | 0 | 4 | 1 | . | .
CCOC(=O)c1cnn2c(C(F)(F)F)cc(-c3ccccc3)nc12 | 3 | 0 | -31 | -2 | -8 | 19* | -69 | -73
Cc1ccc(-c2cc(C(=O)NCCCN3CCCC3)c3ccccc3n2)cc1C | 4 | 0 | -21 | -5 | -2 | 9 | . | .
Nc1ccc2c(C(F)(F)F)cc(=O)oc2c1 | 7 | 24 | -11 | -8 | 6 | 36* | 88* | 86*
Nc1c2ccccc2nc2ccccc12 | 1 | -2 | 4 | 6 | 1 | 14*! | 52* | 71*
CCN(CC)C(=O)[C@H]1C[C@H](CC(=O)NCc2ccco2)C(=O)N2CCc3c([nH]c4cc(-c5ccco5)ccc34)[C@]12C | -16 | 0 | 6 | -6 | 0 | 112* | 44* | 51*
CN(C)c1ccc(/C=N\NC(=O)c2cccc(S(=O)(=O)N(C)C)c2)cc1 | . | . | . | 2 | -3 | 1 | . | .
CCOC(=O)CNS(=O)(=O)c1ccc2c3c(cccc13)C(=O)N2CC | 6 | -5 | -13 | -6 | 1 | 77* | 64* | 69*
O=C1c2ccccc2NC2(CCCC2)N1NS(=O)(=O)c1ccccc1 | -4 | 0 | 0 | 2 | -2 | 37* | 31* | 28*
CCc1cccc(CC)c1N1C(=O)COCC1=O | 6 | 0 | -9 | -5 | 4 | 0 | . | .
CNC(=O)c1cc(Nc2nnc(-c3ccc(C)c(S(N)(=O)=O)c3)c3ccccc23)ccc1OC | -2 | -2 | -1 | -4 | 3 | 212* | 223* | 136*
Cc1ccc(-n2c(SCc3nc4ccccc4[nH]3)nnc2-c2ccccn2)cc1 | . | . | . | 1 | -4 | 0 | . | .
O=C(OC12CCCN(C1)/C(=C/c1ccc(Cl)cc1)C2)C1CCCC1 (stereo not drawn) | . | . | . | -4 | 2 | 1 | . | .
CCOC(=O)C1CCN(C(=O)C(Cc2ccc3c(c2)OCO3)NC(C)=O)CC1 (stereo not drawn) | . | . | . | -1 | 1 | 0 | . | .
O=C1NC(c2cccc(OCc3ccccc3)c2)Nc2ccccc21 (stereo not drawn) | -4 | -1 | 12 | 9 | -2 | 14* | -23 | -29
C=CCN1C(=O)/C(=C/c2ccc(OC)cc2)S/C1=N/c1nccs1 | -15 | 0 | -3 | 8 | -4 | 0 | . | .
CN(C)c1ccc2c(=O)cc[nH]c2c1 | 14 | . | . | 10 | -5 | 80* | 72* | 73*
Cn1c(=O)c2cc(NC(=O)NCc3ccc(F)cc3)ccc2n1C | 7 | . | . | -1 | 10 | 39* | 31* | 36*
SMILES | CendR NRP1 mod | CRFBP-R2 agonist | CRFBP-R2 block | Tn6 DDE FP | Tn7 DDE FP | proKLK7 act | proKLK7 act conf | EDANS interfere | others
COCCCNC(=O)CC1C[C@H](C(=O)N2CCOCC2)[C@@]2(C)c3[nH]c4ccccc4c3CCN2C1=O (stereo partly drawn) | -7 | -1 | 7 | -9 | 3 | -1 | . | .
O=C(NC1CC1)c1cc2c(s1)-c1ccccc1OC2 | 2 | 0 | 8 | 1 | 3 | 47* | 75* | 87*
CCC(C#Cc1ccccc1)NCc1ccc(OC)cc1OC (stereo not drawn) | . | . | . | -3 | -1 | . | . | .
COc1ccc(CN2C(=O)Cc3c2nc(N)c2c(N)nc(N4CCOCC4)c(C#N)c32)cc1 | -17 | 3 | -2 | -3 | 6 | 55* | -48 | -49
CC(C)(C)OC(=O)C[C@H]1C/C=C\C[C@@H](CC(=O)N[C@H](CO)Cc2ccccc2)C(=O)NC[C@H](c2ccccc2)OC1=O | 3 | 0 | -2 | 1 | -1 | 0 | . | .
CN(C)CCCNc1oc(-c2cccc(Cl)c2)nc1C#N | 16 | 0 | 8 | -2 | 7 | 51* | 17* | 26*
CCOP(=O)(OCC)c1ccc2c(c1)C(=O)c1ccccc1-2 | . | . | . | 0 | 3 | . | . | .
CN(C)CCCNc1oc(/C=C/c2ccccc2)nc1C#N | 8 | 0 | 0 | 9 | -2 | 1 | . | .
CCCCNC(=O)NC1CCN(CC(=O)Nc2ccc3c(c2)OCCO3)CC1 | . | . | . | -9 | 1 | 0 | . | .
COC(=O)c1c(C)n(-c2ccccc2)c2ccc(O)cc12 | -2 | -1 | -52 | 0 | 0 | 0 | . | .
O=S(=O)(CC1NCc2ccccc21)NCc1ccc(F)cc1 (stereo not drawn) | . | . | . | 8 | 2 | -1 | . | .
COc1ccc(N2C3=C(C(=O)CC(C)(C)C3)C(c3ccccc3OC)C3=C2CC(C)(C)CC3=O)cc1 | -1 | 1 | -4 | -10 | 1 | 22* | -27 | -21
CC(=O)Nc1ccc(OCC(C)CN2CCC(C(O)(c3ccccc3)c3ccccc3)CC2)cc1 (stereo not drawn) | . | . | . | -6 | -2 | 0 | . | .
CC(=O)Nc1nc2ncccn2c1-c1ccc(C)cc1 | . | . | . | -2 | -2 | 23* | 48* | 50*
Cc1ccc2nc3c(cc(C(=O)NCc4ccco4)c(=N)n3C3CCCC3)c(=O)n2c1 | -10 | . | . | -3 | -9 | 9 | . | .
O=C(c1cc2c(=O)n3ccccc3nc2s1)N1CCN(Cc2ccccc2)CC1 | 12 | 1 | -4 | 4 | 0 | 25* | -76 | -93
